Assay results from ChEMBL document CHEMBL4177742, “Synthesis and biological evaluation of 4β-(thiazol-2-yl)amino-4'-O-demethyl-4-deoxypodophyllotoxins as topoisomerase-II inhibitors” (Bioorg Med Chem Lett, 2018).
Activity calls are given as the source filed them. The rule behind the calls is not given here.

Assays:
A549 [1] = assay: Cytotoxicity against human A549 cells assessed as reduction in inhibition of cell growth incubated for 48 hrs by MTT assay; assay type: functional, cell-based; conditions: A549, 48 h
HepG2 = assay: Cytotoxicity against human HepG2 cells assessed as reduction in inhibition of cell growth incubated for 48 hrs by MTT assay; assay type: functional, cell-based; conditions: HepG2, 48 h
HeLa = assay: Cytotoxicity against human HeLa cells assessed as reduction in inhibition of cell growth incubated for 48 hrs by MTT assay; assay type: functional, cell-based
LoVo = assay: Cytotoxicity against human LoVo cells assessed as reduction in inhibition of cell growth incubated for 48 hrs by MTT assay; assay type: functional, cell-based
WI-38 = assay: Cytotoxicity against human WI38 cells assessed as reduction in inhibition of cell growth incubated for 48 hrs by MTT assay; assay type: cell-based; conditions: WI-38, 48 h
A549 [2] = assay: Inhibition of topoisomerase 2alpha protein expression in human A549 cells at 1 to 10 uM incubated for 12 hrs by Western blotting; assay type: functional, cell-based
Procedure, shortened: (§1)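 Topo-IIα and topo-IIβ expression was measured in A549 cells treated 12 h at 1, 5 and 10 μM, with etoposide (5 μM) as a reference treatment.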

A549 [3] = assay: Inhibition of topoisomerase 2beta protein expression in human A549 cells at 1 to 10 uM incubated for 12 hrs by Western blotting; assay type: functional, cell-based; procedure, shortened: as §1
[4] = biological target: DNA topoisomerase 2-alpha (Homo sapiens) (UniProt P11388); assay: Inhibition of topoisomerase 2alpha in human A549 cells assessed as reduction in enzyme-mediated super coliling activity by measuring induction of pBR322 DNA relaxation at 100 uM incubated for 12 hrs by ethidium bromide staining based agarose gel electrophoresis method; assay type: cell-based
DNA topoisomerase 2-alpha (Homo sapiens), sequence (P11388 whole entry): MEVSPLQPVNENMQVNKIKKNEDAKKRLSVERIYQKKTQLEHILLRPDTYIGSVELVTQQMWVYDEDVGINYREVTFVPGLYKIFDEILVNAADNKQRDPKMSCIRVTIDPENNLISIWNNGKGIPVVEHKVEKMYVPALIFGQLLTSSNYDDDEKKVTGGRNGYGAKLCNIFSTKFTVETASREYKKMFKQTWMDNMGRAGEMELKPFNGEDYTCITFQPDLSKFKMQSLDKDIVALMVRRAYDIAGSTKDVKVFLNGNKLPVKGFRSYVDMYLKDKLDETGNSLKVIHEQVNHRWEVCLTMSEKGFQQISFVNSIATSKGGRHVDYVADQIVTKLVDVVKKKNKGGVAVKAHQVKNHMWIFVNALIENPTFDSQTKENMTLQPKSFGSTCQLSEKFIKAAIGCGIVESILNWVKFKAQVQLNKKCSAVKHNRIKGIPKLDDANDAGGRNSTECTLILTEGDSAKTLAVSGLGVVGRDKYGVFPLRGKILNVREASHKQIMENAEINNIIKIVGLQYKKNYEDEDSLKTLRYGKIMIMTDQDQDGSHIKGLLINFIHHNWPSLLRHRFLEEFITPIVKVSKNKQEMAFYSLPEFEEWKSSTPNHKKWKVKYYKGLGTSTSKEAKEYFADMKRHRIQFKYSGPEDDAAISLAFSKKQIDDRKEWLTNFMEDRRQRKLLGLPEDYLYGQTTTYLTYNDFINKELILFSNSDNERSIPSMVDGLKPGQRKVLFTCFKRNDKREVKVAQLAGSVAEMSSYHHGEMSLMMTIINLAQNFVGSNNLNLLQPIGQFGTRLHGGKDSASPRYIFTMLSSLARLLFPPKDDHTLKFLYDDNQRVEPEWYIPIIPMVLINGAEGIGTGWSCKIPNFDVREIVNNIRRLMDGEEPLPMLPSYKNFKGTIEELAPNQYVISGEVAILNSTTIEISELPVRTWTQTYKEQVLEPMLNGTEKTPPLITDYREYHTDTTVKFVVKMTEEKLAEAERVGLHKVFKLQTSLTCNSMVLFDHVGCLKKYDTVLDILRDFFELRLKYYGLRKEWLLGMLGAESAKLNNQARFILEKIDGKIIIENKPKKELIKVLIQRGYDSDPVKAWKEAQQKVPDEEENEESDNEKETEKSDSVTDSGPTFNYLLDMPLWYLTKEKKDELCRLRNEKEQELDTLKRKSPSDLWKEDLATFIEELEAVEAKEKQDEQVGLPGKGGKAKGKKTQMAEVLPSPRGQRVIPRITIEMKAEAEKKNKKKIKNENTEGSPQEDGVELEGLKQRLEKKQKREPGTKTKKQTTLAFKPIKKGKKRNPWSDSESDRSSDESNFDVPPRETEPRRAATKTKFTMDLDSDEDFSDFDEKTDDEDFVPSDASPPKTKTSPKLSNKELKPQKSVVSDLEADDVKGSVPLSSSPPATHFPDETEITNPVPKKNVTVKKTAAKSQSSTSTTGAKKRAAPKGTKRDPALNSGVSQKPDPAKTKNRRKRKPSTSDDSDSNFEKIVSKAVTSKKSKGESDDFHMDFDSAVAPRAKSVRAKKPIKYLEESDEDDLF

A549 [5] = assay: Induction of DNA double stranded breaks in human A549 cells assessed as increase in gamma-H2Ax level at 1 to 10 uM incubated for 12 hrs by Western blotting; assay type: functional, cell-based
Procedure, shortened: (§2)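 A549 cells exposed for 12 h to 1, 5 or 10 μM alongside vehicle and etoposide (5 μM) as a reference. Lysates were probed by western blotting for phospho-H2AX (Ser-139, γH2AX), p73 and phospho-ATM.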

A549 [6] = assay: Induction of DNA double stranded breaks in human A549 cells assessed as increase in gamma-H2Ax level at 1 to 5 uM incubated for 12 hrs by DAPI staining based immunofluorescence assay; assay type: functional, cell-based
Procedure, shortened: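 A549 cells were treated 12 h with vehicle, 1 μM or 5 μM, then immunostained with anti-γH2AX antibody and counterstained with DAPI. Nuclear γH2AX foci were scored by immunofluorescence as a marker of DNA double-strand breaks.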

A549 [7] = assay: Induction of DNA double stranded breaks in human A549 cells assessed as increase in p73 protein levels at 1 to 10 uM incubated for 12 hrs by Western blotting; assay type: functional, cell-based; procedure, shortened: as §2
A549 [8] = assay: Induction of DNA double stranded breaks in human A549 cells assessed as increase in ATM phosphorylation levels at 1 to 10 uM incubated for 12 hrs by Western blotting; assay type: functional, cell-based; procedure, shortened: as §2
A549 [9] = assay: Induction of cell cycle arrest in human A549 cells assessed as increase in cyclin B1 protein level at 1 to 10 uM incubated for 12 hrs by Western blotting; assay type: functional, cell-based
Procedure, shortened: (§3)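 For G2/M regulators, A549 cells were exposed 12 h to 1, 5 or 10 μM and analysed by western blotting for cyclin B1 and cdc2(p34).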

A549 [10] = assay: Induction of cell cycle arrest in human A549 cells assessed as increase in cdc2(p34) protein level at 1 to 10 uM incubated for 12 hrs by Western blotting; assay type: functional, cell-based; procedure, shortened: as §3
A549 [11] = assay: Induction of cell cycle arrest in human A549 cells assessed as increase in accumulation at G2/M phase at 1 to 5 uM incubated for 12 hrs by propidium iodide staining based FACS analysis
A549 [12] = assay: Induction of cell cycle arrest in human A549 cells assessed as reduction in accumulation at G1 phase at 1 to 5 uM incubated for 12 hrs by propidium iodide staining based FACS analysis

COc1cc([C@@H]2c3cc4c(cc3[C@@H](Nc3nc(CC(=O)NC5CCCC5)cs3)[C@H]3COC(=O)[C@H]23)OCO4)cc(OC)c1O
IC50 (A549 [1]): 9.1 µM
IC50 (HepG2): 19.1 µM
IC50 (HeLa): 14.1 µM
IC50 (LoVo): 21 µM
IC50 (WI-38): 29 µM

COc1cc([C@@H]2c3cc4c(cc3[C@@H](O[C@@H]3O[C@@H]5CO[C@@H](C)O[C@H]5[C@H](O)[C@H]3O)[C@H]3COC(=O)[C@H]23)OCO4)cc(OC)c1O [ETOPOSIDE]
IC50 (A549 [1]): 9.1 µM
IC50 (HepG2): 9.2 µM
IC50 (HeLa): 11.2 µM
IC50 (LoVo): 18.7 µM
IC50 (WI-38): 25.7 µM

COc1cc([C@@H]2c3cc4c(cc3[C@@H](Nc3nc(CC(=O)N5CCOCC5)cs3)[C@H]3COC(=O)[C@H]23)OCO4)cc(OC)c1O
IC50 (A549 [1]): 18.7 µM
IC50 (HepG2): 15.1 µM
IC50 (HeLa): 14.8 µM
IC50 (LoVo): 37.2 µM
IC50 (WI-38): 33.5 µM

COc1cc([C@@H]2c3cc4c(cc3[C@@H](Nc3nc(CC(=O)NC5CC5)cs3)[C@H]3COC(=O)[C@H]23)OCO4)cc(OC)c1O
IC50 (A549 [1]): 11.1 µM
IC50 (HepG2): 10.2 µM
IC50 (HeLa): 17.2 µM
IC50 (LoVo): 19.1 µM
IC50 (WI-38): 56 µM

COc1cc([C@@H]2c3cc4c(cc3[C@@H](Nc3nc(CC(=O)O)cs3)[C@H]3COC(=O)[C@H]23)OCO4)cc(OC)c1O
IC50 (A549 [1]): 8.3 µM
IC50 (HepG2): 9.3 µM
IC50 (HeLa): 8.7 µM
IC50 (LoVo): 10.3 µM
IC50 (WI-38): 42.5 µM

CCOC(=O)Cc1csc(N[C@@H]2c3cc4c(cc3[C@@H](c3cc(OC)c(O)c(OC)c3)[C@H]3C(=O)OC[C@@H]32)OCO4)n1
IC50 (A549 [1]): 9.3 µM
IC50 (HepG2): 0.12 µM
IC50 (HeLa): 12.5 µM
IC50 (LoVo): 7 µM
IC50 (WI-38): 44.4 µM

COc1cc([C@@H]2c3cc4c(cc3[C@@H](Nc3nc(CC(=O)NC5CCCCC5)cs3)[C@H]3COC(=O)[C@H]23)OCO4)cc(OC)c1O
IC50 (A549 [1]): 9.4 µM
IC50 (HepG2): 16.3 µM
IC50 (HeLa): 10.7 µM
IC50 (LoVo): 19.1 µM
IC50 (WI-38): 77.8 µM

COc1cc([C@@H]2c3cc4c(cc3[C@@H](Nc3nc(CC(=O)N5CCN(C)CC5)cs3)[C@H]3COC(=O)[C@H]23)OCO4)cc(OC)c1O
IC50 (A549 [1]): 22.3 µM
IC50 (HepG2): 18.7 µM
IC50 (HeLa): 16.5 µM
IC50 (LoVo): 27.4 µM
IC50 (WI-38): 28.1 µM

COc1cc([C@@H]2c3cc4c(cc3[C@@H](Nc3nc(CC(=O)N5CCN(C6CCCC6)CC5)cs3)[C@H]3COC(=O)[C@H]23)OCO4)cc(OC)c1O
IC50 (A549 [1]): 1.3 µM
IC50 (HepG2): 8.5 µM
IC50 (HeLa): 4.4 µM
IC50 (LoVo): 9.2 µM
IC50 (WI-38): 66.7 µM
inhibition (A549 [2]): Dose-dependent effect
inhibition (A549 [3]): Dose-dependent effect
inhibition [4]: Active
Activity (A549 [5]): Dose-dependent effect
Activity (A549 [6]): Active
Activity (A549 [7]): Dose-dependent effect
Activity (A549 [8]): Dose-dependent effect
Activity (A549 [9]): Dose-dependent effect
Activity (A549 [10]): Dose-dependent effect
Activity (A549 [11]): Dose-dependent effect
Activity (A549 [12]): Dose-dependent effect

CCOC(=O)c1csc(N[C@@H]2c3cc4c(cc3[C@@H](c3cc(OC)c(O)c(OC)c3)[C@H]3C(=O)OC[C@@H]32)OCO4)n1
IC50 (A549 [1]): 0.16 µM
IC50 (HepG2): 0.13 µM
IC50 (HeLa): 5.6 µM
IC50 (LoVo): 5 µM
IC50 (WI-38): 55.3 µM
inhibition (A549 [2]): Dose-dependent effect
inhibition (A549 [3]): Dose-dependent effect
inhibition [4]: Active
Activity (A549 [5]): Dose-dependent effect
Activity (A549 [6]): Active
Activity (A549 [7]): Dose-dependent effect
Activity (A549 [8]): Dose-dependent effect
Activity (A549 [9]): Dose-dependent effect
Activity (A549 [10]): Dose-dependent effect
Activity (A549 [11]): Dose-dependent effect
Activity (A549 [12]): Dose-dependent effect
